What was measured:
Rattus norvegicus [1] = assay: Antiinflammatory activity, % inhibition was reported 3 hr after carrageenan injection in the hind paw edema test in rats: dose=80 mg/kg.; type: functional
Procedure, shortened: (§1)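 Male Wistar rats (90-120 g); paw edema raised by subcutaneous injection of 0.1 mL 1% carrageenin into the hind foot pad. Drug given orally at 80 mg/kg. Swelling inhibition read 3 h after carrageenin and compared with vehicle control for significance.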

Mus musculus = organism: Mus musculus; assay: Compound was tested for […] activity by phenylquinone writhing method in mice.; type: functional
Procedure, shortened: (§2)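 Phenylquinone (0.03% in 5% aqueous ethanol, 10 mL/kg ip) given to female ddN mice (18-22 g); test drug given orally 30 min beforehand. Writhes counted over 15 min, starting 5 min after phenylquinone. Five to ten mice per dose; values given with range and n.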

[2] = Acute lethal toxicity on day 7 was determined; type: organism-based; conditions: mouse, in vivo
Mus sp. = assay: Analgesic activity by phenylquinone writhing method in mice after peroral administration; type: functional; conditions: po; procedure, shortened: as §2
Rattus norvegicus [3] = assay: Antiinflammatory activity, % inhibition was reported 3 hr after carrageenan injection in the hind paw edema test in rats: dose=80 mg/kg; type: functional; procedure, shortened: as §1
Rattus norvegicus [4] = assay: Compound was tested for antiinflammatory activity and the % inhibition was reported 3 hr after carrageenan injection in the hind paw edema test in rats: dose=80 mg/kg; type: functional; procedure, shortened: as §1
Rattus norvegicus [5] = assay: Compound was tested for antiinflammatory activity and the % inhibition was reported 3 h after carrageenan injection in the hind paw edema test in rats: dose=40 mg/kg, p.o.; type: functional; conditions: po
Procedure, shortened: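 Male Wistar rats (90-120 g) given 0.1 mL 1% carrageenin subcutaneously into the hind foot pad. Drug given po at 40 mg/kg. Edema inhibition read at 3 h after carrageenin and compared with vehicle control.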

`CCCCCn1nc(C)c2c(C)cc(=O)oc21` gave an inhibition in vivo at 80 mg/kg (Rattus norvegicus [1]) of 3.5% and an ED50 (Mus musculus) greater than 100 mg/kg.

`Cc1cc(=O)oc2nn(C)c(C)c12` gave an inhibition in vivo at 80 mg/kg (Rattus norvegicus [1]) of 3.3%, an ED50 (Mus musculus) of 6.09 mg/kg and an LD50 at 7 day [2] of 250 mg/kg.

`CCCCn1nc(C)c2c(C)cc(=O)oc21` gave an inhibition in vivo at 80 mg/kg (Rattus norvegicus [1]) of -0.9% and an ED50 (Mus musculus) greater than 100 mg/kg.

Molecule `Cc1cc(=O)oc2c1c(C)nn2CCO` has an inhibition in vivo at 80 mg/kg (Rattus norvegicus [1]) of -0.9% and an ED50 (Mus musculus) of 100 mg/kg.

With `CCCCCn1nc2oc(=O)cc(C)c2c1C` the inhibition in vivo at 80 mg/kg (Rattus norvegicus [1]) was -5.4% and the ED50 (Mus musculus) was 60.6 mg/kg.

For `Cc1cc(=O)oc2c1c(CC(=O)O)nn2C`, the inhibition in vivo at 80 mg/kg (Rattus norvegicus [1]) was -3.1% and the ED50 (Mus musculus) was greater than 100 mg/kg.

`CCCCn1nc2oc(=O)cc(C)c2c1C` gave an inhibition in vivo at 80 mg/kg (Rattus norvegicus [1]) of -3.1% and an ED50 (Mus musculus) greater than 100 mg/kg.

`CCn1nc(C)c2c(C)cc(=O)oc21` showed an inhibition in vivo at 80 mg/kg (Rattus norvegicus [1]) of 12.1% and an ED50 (Mus musculus) of 24.9 mg/kg.

In the case of `Cc1cc(O)oc2nnc(CC(=O)O)c1-2`, the inhibition in vivo at 80 mg/kg (Rattus norvegicus [1]) was 6.4% and the ED50 (Mus musculus) was greater than 100 mg/kg.

Work on `CCOC(=O)Cc1nnc2oc(O)cc(C)c1-2` yielded an inhibition in vivo at 80 mg/kg (Rattus norvegicus [1]) of -4.1% and an ED50 (Mus musculus) greater than 100 mg/kg.

Molecule `Cc1cc(=O)oc2nn(CCCl)c(C)c12` has an inhibition in vivo at 80 mg/kg (Rattus norvegicus [1]) of -2.1% and an ED50 (Mus sp.) of 56 mg/kg.

In the case of `Cc1cc(=O)oc2c1c(C)nn2C(C)C`, the inhibition in vivo at 80 mg/kg (Rattus norvegicus [1]) was 1.1% and the ED50 (Mus musculus) was greater than 100 mg/kg.

Molecule `Cc1cc(=O)oc2c1c(C)nn2C` has an inhibition in vivo at 80 mg/kg (Rattus norvegicus [1]) of 4.7%, an ED50 (Mus musculus) of 11.6 mg/kg and an LD50 at 7 day [2] greater than 1500 mg/kg.

Work on `Cc1cc(=O)oc2nn(CCN3CCOCC3)c(C)c12` yielded an inhibition in vivo at 80 mg/kg (Rattus norvegicus [1]) of 4.4% and an ED50 (Mus musculus) greater than 100 mg/kg.

`CCOC(=O)Cc1nn(C)c2oc(=O)cc(C)c12` showed an inhibition in vivo at 80 mg/kg (Rattus norvegicus [1]) of -3.1% and an ED50 (Mus musculus) greater than 100 mg/kg.

`Cc1cc(=O)oc2nn(C(C)C)c(C)c12` gave an inhibition in vivo at 80 mg/kg (Rattus norvegicus [1]) of 3.7% and an ED50 (Mus musculus) of 35.3 mg/kg.

For `CCn1nc2oc(=O)cc(C)c2c1C`, the ED50 (Mus musculus) was 14.6 mg/kg and the inhibition in vivo at 80 mg/kg (Rattus norvegicus [3]) was 13.1%.

Work on `CCCn1nc2oc(=O)cc(C)c2c1C` yielded an inhibition in vivo at 80 mg/kg (Rattus norvegicus [1]) of 4.9% and an ED50 (Mus musculus) of 72.6 mg/kg.

With `CCCn1nc(C)c2c(C)cc(=O)oc21` the inhibition in vivo at 80 mg/kg (Rattus norvegicus [1]) was -0.6% and the ED50 (Mus musculus) was 54.3 mg/kg.

Molecule `CC(=O)n1nc2oc(=O)cc(C)c2c1C` has an inhibition in vivo at 80 mg/kg (Rattus norvegicus [1]) of 4.5% and an ED50 (Mus sp.) of 12.2 mg/kg.

`Cc1cc(=O)oc2nn(C(=O)c3ccccc3)c(C)c12` gave an inhibition in vivo at 80 mg/kg (Rattus norvegicus [1]) of 11.9% and an ED50 (Mus sp.) of 35 mg/kg.

Molecule `Cc1cc(=O)oc2nn(CCO)c(C)c12` has an inhibition in vivo at 80 mg/kg (Rattus norvegicus [1]) of 1.8% and an ED50 (Mus musculus) greater than 100 mg/kg.

With `Cc1cc(=O)oc2nn(C(=O)c3ccco3)c(C)c12` the inhibition in vivo at 80 mg/kg (Rattus norvegicus [1]) was 2.2% and the ED50 (Mus sp.) was 74.3 mg/kg.

For `CCN(CC)CCn1nc2oc(=O)cc(C)c2c1C`, the inhibition in vivo at 80 mg/kg (Rattus norvegicus [4]) was 17% and the ED50 (Mus musculus) was 100 mg/kg.

`Cc1cc(=O)oc2nn(C(=O)CCl)c(C)c12` showed an inhibition in vivo at 80 mg/kg (Rattus norvegicus [1]) of 5.2% and an ED50 (Mus sp.) greater than 100 mg/kg.

For `Cc1c(N(C)C)c(=O)n(-c2ccccc2)n1C` [AMINOPYRINE], the inhibition in vivo at 80 mg/kg (Rattus norvegicus [4]) was 17.5% and the ED50 (Mus musculus) was 19.2 mg/kg.

`CC(=O)Oc1ccccc1C(=O)O` [ASPIRIN] gave an ED50 (Mus sp.) greater than 100 mg/kg.

Molecule `CC(C)Cc1ccc(C(C)C(=O)O)cc1` (centres undefined) [IBUPROFEN] has an inhibition in vivo at 80 mg/kg (Rattus norvegicus [4]) of 39% and an ED50 (Mus musculus) of 50 mg/kg.

For `Cc1cccc(Nc2ccccc2C(=O)O)c1C` [MEFENAMIC ACID], the inhibition in vivo at 40 mg/kg (Rattus norvegicus [5]) was 33.1% and the ED50 (Mus musculus) was 45.9 mg/kg.

From ChEMBL document CHEMBL1122640, “Studies on heterocyclic compounds. 6. Synthesis and analgesic and antiinflammatory activities of 3,4-dimethylpyrano[2,3-c]pyrazol-6-one derivatives” (J Med Chem, 1984)
